Legend:
Salmonella enterica = assay: Antibacterial activity against Salmonella enterica ATCC 8387 assessed as reduction in bacterial growth incubated for 16 to 20 hrs by CLSI-based broth microdilution method; format: functional; conditions: time 16-20 hrs
Outline: (§1)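 Broth microdilution following CLSI, in cation-adjusted Mueller-Hinton broth. Inoculum from a 4-6 h culture (~10^8 CFU/mL), diluted to ~10^6 CFU/mL. Water stocks were serially diluted in MHB (256 to 0.5 µg/mL) and mixed 1:1 with the inoculum. Plates ran 16-20 h at 37 °C. MIC was read visually. Each concentration was tested in duplicate, and the experiment was repeated at least twice.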

Enterococcus faecalis = assay: Antibacterial activity against Enterococcus faecalis ATCC 29212 assessed as reduction in bacterial growth incubated 16 to 20 hrs by CLSI-based broth microdilution method; format: functional; conditions: time 16-20 hrs; outline: as §1
[1] = Solubility of the compound in water at room temperature; format: physicochemical; conditions: buffer
Escherichia coli = assay: Antibacterial activity against Escherichia coli ATCC 25922 assessed as reduction in bacterial growth incubated 16 to 20 hrs by CLSI-based broth microdilution method; format: functional; conditions: time 16-20 hrs; outline: as §1
Staphylococcus aureus [2] = assay: Antibacterial activity against Staphylococcus aureus ATCC 29213 assessed as reduction in bacterial growth incubated for 16 to 20 hrs by CLSI-based broth microdilution method; format: functional; conditions: time 16-20 hrs; outline: as §1
Staphylococcus aureus [3] = assay: Antibacterial activity against methicillin-resistant Staphylococcus aureus clinical isolate 3 assessed as reduction in bacterial growth incubated for 16 to 20 hrs by CLSI-based broth microdilution method; format: functional; conditions: time 16-20 hrs
Outline: (§2)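 Clinical isolates tested by broth microdilution in cation-adjusted Mueller-Hinton broth. Cultures grown 4-6 h (~10^8 CFU/mL) were diluted to ~10^6 CFU/mL and mixed 1:1 with compound serial dilutions made from 256 down to 0.5 µg/mL (pre-mixing). Plates held at 37 °C for 16-20 h, then read for growth. Each concentration run in duplicate, whole experiment at least twice.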

Staphylococcus aureus [4] = assay: Antibacterial activity against methicillin-resistant Staphylococcus aureus clinical isolate 10 assessed as reduction in bacterial growth incubated for 16 to 20 hrs by CLSI-based broth microdilution method; format: functional; conditions: time 16-20 hrs; outline: as §2
Klebsiella pneumoniae [5] = assay: Antibacterial activity against carbapenem-resistant Klebsiella pneumoniae clinical isolate 9 assessed as reduction in bacterial growth incubated for 16 to 20 hrs by CLSI-based broth microdilution method; format: functional; conditions: time 16-20 hrs; outline: as §2
Klebsiella pneumoniae [6] = assay: Antibacterial activity against carbapenem-resistant Klebsiella pneumoniae clinical isolate 8 assessed as reduction in bacterial growth incubated for 16 to 20 hrs by CLSI-based broth microdilution method; format: functional; conditions: time 16-20 hrs; outline: as §2
Staphylococcus aureus [7] = assay: Antibacterial activity against methicillin-resistant Staphylococcus aureus clinical isolate 9 assessed as reduction in bacterial growth incubated for 16 to 20 hrs by CLSI-based broth microdilution method; format: functional; conditions: time 16-20 hrs; outline: as §2
Enterobacteriaceae [8] = assay: Antibacterial activity against NDM1 producing carbapenem-resistant Enterobacteriaceae clinical isolate 10 assessed as reduction in bacterial growth incubated for 16 to 20 hrs by CLSI-based broth microdilution method; format: functional; conditions: time 16-20 hrs; outline: as §2
Enterobacteriaceae [9] = assay: Antibacterial activity against NDM1 producing carbapenem-resistant Enterobacteriaceae clinical isolate 9 assessed as reduction in bacterial growth incubated for 16 to 20 hrs by CLSI-based broth microdilution method; format: functional; conditions: time 16-20 hrs; outline: as §2
Enterobacteriaceae [10] = assay: Antibacterial activity against NDM1 producing carbapenem-resistant Enterobacteriaceae clinical isolate 4 assessed as reduction in bacterial growth incubated for 16 to 20 hrs by CLSI-based broth microdilution method; format: functional; conditions: time 16-20 hrs; outline: as §2
Enterobacteriaceae [11] = assay: Antibacterial activity against NDM1 producing carbapenem-resistant Enterobacteriaceae clinical isolate 1 assessed as reduction in bacterial growth incubated for 16 to 20 hrs by CLSI-based broth microdilution method; format: functional; conditions: time 16-20 hrs; outline: as §2
Klebsiella pneumoniae [12] = assay: Antibacterial activity against carbapenem-resistant Klebsiella pneumoniae clinical isolate 10 assessed as reduction in bacterial growth incubated for 16 to 20 hrs by CLSI-based broth microdilution method; format: functional; conditions: time 16-20 hrs; outline: as §2
Enterobacteriaceae [13] = assay: Antibacterial activity against NDM1 producing carbapenem-resistant Enterobacteriaceae clinical isolate 3 assessed as reduction in bacterial growth incubated for 16 to 20 hrs by CLSI-based broth microdilution method; format: functional; conditions: time 16-20 hrs; outline: as §2
Staphylococcus aureus [14] = assay: Antibacterial activity against methicillin-resistant Staphylococcus aureus clinical isolate 4 assessed as reduction in bacterial growth incubated for 16 to 20 hrs by CLSI-based broth microdilution method; format: functional; conditions: time 16-20 hrs; outline: as §2
Klebsiella pneumoniae [15] = assay: Antibacterial activity against carbapenem-resistant Klebsiella pneumoniae clinical isolate 3 assessed as reduction in bacterial growth incubated for 16 to 20 hrs by CLSI-based broth microdilution method; format: functional; conditions: time 16-20 hrs; outline: as §2
Staphylococcus aureus [16] = assay: Antibacterial activity against methicillin-resistant Staphylococcus aureus clinical isolate 2 assessed as reduction in bacterial growth incubated for 16 to 20 hrs by CLSI-based broth microdilution method; format: functional; conditions: time 16-20 hrs; outline: as §2
Staphylococcus aureus [17] = assay: Antibacterial activity against methicillin-resistant Staphylococcus aureus clinical isolate 8 assessed as reduction in bacterial growth incubated for 16 to 20 hrs by CLSI-based broth microdilution method; format: functional; conditions: time 16-20 hrs; outline: as §2
Enterobacteriaceae [18] = assay: Antibacterial activity against NDM1 producing carbapenem-resistant Enterobacteriaceae clinical isolate 6 assessed as reduction in bacterial growth incubated for 16 to 20 hrs by CLSI-based broth microdilution method; format: functional; conditions: time 16-20 hrs; outline: as §2
Enterobacteriaceae [19] = assay: Antibacterial activity against NDM1 producing carbapenem-resistant Enterobacteriaceae clinical isolate 2 assessed as reduction in bacterial growth incubated for 16 to 20 hrs by CLSI-based broth microdilution method; format: functional; conditions: time 16-20 hrs; outline: as §2
Klebsiella pneumoniae [20] = assay: Antibacterial activity against carbapenem-resistant Klebsiella pneumoniae clinical isolate 6 assessed as reduction in bacterial growth incubated for 16 to 20 hrs by CLSI-based broth microdilution method; format: functional; conditions: time 16-20 hrs; outline: as §2
Staphylococcus aureus [21] = assay: Antibacterial activity against methicillin-resistant Staphylococcus aureus clinical isolate 1 assessed as reduction in bacterial growth incubated for 16 to 20 hrs by CLSI-based broth microdilution method; format: functional; conditions: time 16-20 hrs; outline: as §2
Klebsiella pneumoniae [22] = assay: Antibacterial activity against carbapenem-resistant Klebsiella pneumoniae clinical isolate 5 assessed as reduction in bacterial growth incubated for 16 to 20 hrs by CLSI-based broth microdilution method; format: functional; conditions: time 16-20 hrs; outline: as §2
Staphylococcus aureus [23] = assay: Antibacterial activity against methicillin-resistant Staphylococcus aureus clinical isolate 7 assessed as reduction in bacterial growth incubated for 16 to 20 hrs by CLSI-based broth microdilution method; format: functional; conditions: time 16-20 hrs; outline: as §2
Klebsiella pneumoniae [24] = assay: Antibacterial activity against carbapenem-resistant Klebsiella pneumoniae clinical isolate 2 assessed as reduction in bacterial growth incubated for 16 to 20 hrs by CLSI-based broth microdilution method; format: functional; conditions: time 16-20 hrs; outline: as §2
Klebsiella pneumoniae [25] = assay: Antibacterial activity against carbapenem-resistant Klebsiella pneumoniae clinical isolate 4 assessed as reduction in bacterial growth incubated for 16 to 20 hrs by CLSI-based broth microdilution method; format: functional; conditions: time 16-20 hrs; outline: as §2
Enterobacteriaceae [26] = assay: Antibacterial activity against NDM1 producing carbapenem-resistant Enterobacteriaceae clinical isolate 7 assessed as reduction in bacterial growth incubated for 16 to 20 hrs by CLSI-based broth microdilution method; format: functional; conditions: time 16-20 hrs; outline: as §2
Klebsiella pneumoniae [27] = assay: Antibacterial activity against carbapenem-resistant Klebsiella pneumoniae clinical isolate 7 assessed as reduction in bacterial growth incubated for 16 to 20 hrs by CLSI-based broth microdilution method; format: functional; conditions: time 16-20 hrs; outline: as §2
Staphylococcus aureus [28] = assay: Antibacterial activity against methicillin-resistant Staphylococcus aureus clinical isolate 6 assessed as reduction in bacterial growth incubated for 16 to 20 hrs by CLSI-based broth microdilution method; format: functional; conditions: time 16-20 hrs; outline: as §2
Enterobacteriaceae [29] = assay: Antibacterial activity against NDM1 producing carbapenem-resistant Enterobacteriaceae clinical isolate 5 assessed as reduction in bacterial growth incubated for 16 to 20 hrs by CLSI-based broth microdilution method; format: functional; conditions: time 16-20 hrs; outline: as §2
Enterobacteriaceae [30] = assay: Antibacterial activity against NDM1 producing carbapenem-resistant Enterobacteriaceae clinical isolate 8 assessed as reduction in bacterial growth incubated for 16 to 20 hrs by CLSI-based broth microdilution method; format: functional; conditions: time 16-20 hrs; outline: as §2
Staphylococcus aureus [31] = assay: Antibacterial activity against methicillin-resistant Staphylococcus aureus clinical isolate 5 assessed as reduction in bacterial growth incubated for 16 to 20 hrs by CLSI-based broth microdilution method; format: functional; conditions: time 16-20 hrs; outline: as §2
Klebsiella pneumoniae [32] = assay: Antibacterial activity against carbapenem-resistant Klebsiella pneumoniae clinical isolate 1 assessed as reduction in bacterial growth incubated for 16 to 20 hrs by CLSI-based broth microdilution method; format: functional; conditions: time 16-20 hrs; outline: as §2

CCCCCCCCC[N+](C)(C)CC(=O)NC[C@H]1CN(c2ccc(N3CCOCC3)c(F)c2)C(=O)O1.[Cl-]
MIC (Salmonella enterica): 32 µg/mL | MIC (Enterococcus faecalis): 16 µg/mL | solubility [1]: Soluble | MIC (Escherichia coli): 32 µg/mL | MIC (Staphylococcus aureus [2]): 8 µg/mL

CCCCCCCCCCCCCCCCCC[N+](C)(C)CC(=O)NC[C@H]1CN(c2ccc(N3CCOCC3)c(F)c2)C(=O)O1.[Cl-]
MIC (Salmonella enterica): > 128 µg/mL | MIC (Enterococcus faecalis): 16 µg/mL | solubility [1]: Soluble | MIC (Escherichia coli): > 128 µg/mL | MIC (Staphylococcus aureus [2]): 4 µg/mL

CCCCCCCCCCN(C[C@H]1CN(c2ccc(N3CCOCC3)c(F)c2)C(=O)O1)C(=O)[C@@H](N)CCCCN.Cl.Cl
MIC (Salmonella enterica): 32 µg/mL | MIC (Enterococcus faecalis): 8 µg/mL | solubility [1]: Soluble | MIC (Escherichia coli): 32 µg/mL | MIC (Staphylococcus aureus [2]): 4 µg/mL

CCCCCCCCCCCC[N+](C)(C)CC(=O)NC[C@H]1CN(c2ccc(N3CCOCC3)c(F)c2)C(=O)O1.[Cl-]
MIC (Staphylococcus aureus [3]): 2 µg/mL | MIC (Staphylococcus aureus [4]): 8 µg/mL | MIC (Klebsiella pneumoniae [5]): 64 µg/mL | MIC (Klebsiella pneumoniae [6]): 32 µg/mL | MIC (Salmonella enterica): 16 µg/mL | MIC (Staphylococcus aureus [7]): 8 µg/mL | MIC (Enterobacteriaceae [8]): 32 µg/mL | MIC (Enterobacteriaceae [9]): 16 µg/mL | MIC (Enterococcus faecalis): 4 µg/mL | MIC (Enterobacteriaceae [10]): 64 µg/mL | MIC (Enterobacteriaceae [11]): > 64 µg/mL | MIC (Klebsiella pneumoniae [12]): 64 µg/mL | MIC (Enterobacteriaceae [13]): 64 µg/mL | MIC (Staphylococcus aureus [14]): 16 µg/mL | MIC (Klebsiella pneumoniae [15]): 64 µg/mL | solubility [1]: Soluble | MIC (Staphylococcus aureus [16]): 8 µg/mL | MIC (Staphylococcus aureus [17]): 8 µg/mL | MIC (Enterobacteriaceae [18]): 16 µg/mL | MIC (Enterobacteriaceae [19]): > 64 µg/mL | MIC (Klebsiella pneumoniae [20]): 32 µg/mL | MIC (Staphylococcus aureus [21]): 4 µg/mL | MIC (Klebsiella pneumoniae [22]): 64 µg/mL | MIC (Staphylococcus aureus [23]): 4 µg/mL | MIC (Klebsiella pneumoniae [24]): 32 µg/mL | MIC (Klebsiella pneumoniae [25]): 64 µg/mL | MIC (Enterobacteriaceae [26]): 32 µg/mL | MIC (Klebsiella pneumoniae [27]): 64 µg/mL | MIC (Escherichia coli): 16 µg/mL | MIC (Staphylococcus aureus [28]): 4 µg/mL | MIC (Enterobacteriaceae [29]): 32 µg/mL | MIC (Enterobacteriaceae [30]): 16 µg/mL | MIC (Staphylococcus aureus [2]): 8 µg/mL | MIC (Staphylococcus aureus [31]): 4 µg/mL | MIC (Klebsiella pneumoniae [32]): 32 µg/mL
